≈ marks a conversion by molar mass, not a printed value. Calls of active or inactive are those of the source. No cut-off for these calls is given here.
How the values were obtained:
Trichoderma koningii [1] = assay: Antifungal activity against Trichoderma koningii assessed as radial growth at 7% after 72 hrs by poison food technique of Flack relative to control; assay type: functional
Outline: (§1)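 Acetone stock added to molten sterilized PDA to final 0.5–7%, plated in 90 mm dishes with compound-free plates as control. Each plate was inoculated with a 9 mm disc from a 4-day-old culture, incubated at 25 ± 1 °C, and colony diameter measured at 24 h intervals. % inhibition = (control − treatment)/control × 100; three replicates averaged.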

Trichoderma hamatum [2] = assay: Antifungal activity against Trichoderma hamatum assessed as radial growth at 5% after 24 hrs by poison food technique of Flack relative to control; assay type: functional; outline: as §1
Trichoderma hamatum [3] = assay: Antifungal activity against Trichoderma hamatum assessed as radial growth at 7% after 72 hrs by poison food technique of Flack relative to control; assay type: functional; outline: as §1
Trichoderma hamatum [4] = assay: Antifungal activity against Trichoderma hamatum assessed as radial growth at 3% after 72 hrs by poison food technique of Flack relative to control; assay type: functional
Aspergillus niger [5] = assay: Antifungal activity against Aspergillus niger assessed as radial growth at 1% after 24 hrs by poison food technique of Flack relative to control; assay type: functional
Trichoderma koningii [6] = assay: Antifungal activity against Trichoderma koningii assessed as radial growth at 1% after 24 hrs by poison food technique of Flack relative to control; assay type: functional; outline: as §1
Aspergillus niger [7] = assay: Antifungal activity against Aspergillus niger assessed as radial growth at 3% after 24 hrs by poison food technique of Flack relative to control; assay type: functional
Trichoderma hamatum [8] = assay: Antifungal activity against Trichoderma hamatum assessed as radial growth at 3% after 48 hrs by poison food technique of Flack relative to control; assay type: functional
Trichoderma hamatum [9] = assay: Antifungal activity against Trichoderma hamatum assessed as radial growth at 1% after 24 hrs by poison food technique of Flack relative to control; assay type: functional
Trichoderma koningii [10] = assay: Antifungal activity against Trichoderma koningii assessed as radial growth at 5% after 48 hrs by poison food technique of Flack relative to control; assay type: functional; outline: as §1
Trichoderma hamatum [11] = assay: Antifungal activity against Trichoderma hamatum assessed as radial growth at 1% after 48 hrs by poison food technique of Flack relative to control; assay type: functional
Aspergillus niger [12] = assay: Antifungal activity against Aspergillus niger assessed as radial growth at 0.5% after 48 hrs by poison food technique of Flack relative to control; assay type: functional
Aspergillus niger [13] = assay: Antifungal activity against Aspergillus niger assessed as radial growth at 3% after 48 hrs by poison food technique of Flack relative to control; assay type: functional
Trichoderma hamatum [14] = assay: Antifungal activity against Trichoderma hamatum assessed as radial growth at 7% after 24 hrs by poison food technique of Flack; assay type: functional, organism-based
Outline: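 Poisoned-food method: acetone stock mixed into molten sterilized potato dextrose agar to final 0.5, 1, 3, 5 or 7%, poured into 90 mm plates. Plates were inoculated with a 9 mm mycelial disc from a 4-day-old pure culture and incubated at 25 ± 1 °C. Colony diameter (mm) was read every 24 h; mean of three replicates.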

Trichoderma koningii [15] = assay: Antifungal activity against Trichoderma koningii assessed as radial growth at 0.5% after 48 hrs by poison food technique of Flack relative to control; assay type: functional; outline: as §1
Aspergillus niger [16] = assay: Antifungal activity against Aspergillus niger assessed as radial growth at 5% after 24 hrs by poison food technique of Flack relative to control; assay type: functional
Trichoderma koningii [17] = assay: Antifungal activity against Trichoderma koningii assessed as radial growth at 3% after 72 hrs by poison food technique of Flack relative to control; assay type: functional; outline: as §1
Trichoderma koningii [18] = assay: Antifungal activity against Trichoderma koningii assessed as radial growth at 7% after 24 hrs by poison food technique of Flack relative to control; assay type: functional; outline: as §1
Aspergillus niger [19] = assay: Antifungal activity against Aspergillus niger assessed as radial growth at 7% after 48 hrs by poison food technique of Flack relative to control; assay type: functional
Aspergillus niger [20] = assay: Antifungal activity against Aspergillus niger assessed as radial growth at 7% after 24 hrs by poison food technique of Flack relative to control; assay type: functional
Trichoderma koningii [21] = assay: Antifungal activity against Trichoderma koningii assessed as radial growth at 5% after 72 hrs by poison food technique of Flack relative to control; assay type: functional; outline: as §1
Trichoderma koningii [22] = assay: Antifungal activity against Trichoderma koningii assessed as radial growth at 0.5% after 24 hrs by poison food technique of Flack relative to control; assay type: functional; outline: as §1
Trichoderma koningii [23] = assay: Antifungal activity against Trichoderma koningii assessed as radial growth at 5% after 24 hrs by poison food technique of Flack relative to control; assay type: functional; outline: as §1
Aspergillus niger [24] = assay: Antifungal activity against Aspergillus niger assessed as radial growth at 0.5% after 24 hrs by poison food technique of Flack relative to control; assay type: functional
Aspergillus niger [25] = assay: Antifungal activity against Aspergillus niger assessed as radial growth at 7% after 72 hrs by poison food technique of Flack relative to control; assay type: functional
Trichoderma hamatum [26] = assay: Antifungal activity against Trichoderma hamatum; assay type: functional
Trichoderma hamatum [27] = assay: Antifungal activity against Trichoderma hamatum assessed as radial growth at 1% after 72 hrs by poison food technique of Flack relative to control; assay type: functional
Aspergillus niger [28] = assay: Antifungal activity against Aspergillus niger assessed as radial growth at 5% after 72 hrs by poison food technique of Flack relative to control; assay type: functional
Trichoderma koningii [29] = assay: Antifungal activity against Trichoderma koningii assessed as radial growth at 3% after 48 hrs by poison food technique of Flack relative to control; assay type: functional; outline: as §1
Trichoderma koningii [30] = assay: Antifungal activity against Trichoderma koningii assessed as radial growth at 1% after 48 hrs by poison food technique of Flack relative to control; assay type: functional; outline: as §1
Trichoderma koningii [31] = assay: Antifungal activity against Trichoderma koningii assessed as radial growth at 1% after 72 hrs by poison food technique of Flack relative to control; assay type: functional; outline: as §1
Trichoderma hamatum [32] = assay: Antifungal activity against Trichoderma hamatum assessed as radial growth at 0.5% after 72 hrs by poison food technique of Flack relative to control; assay type: functional
Aspergillus niger [33] = assay: Antifungal activity against Aspergillus niger assessed as radial growth at 5% after 48 hrs by poison food technique of Flack relative to control; assay type: functional
Aspergillus niger [34] = assay: Antifungal activity against Aspergillus niger assessed as radial growth at 1% after 48 hrs by poison food technique of Flack relative to control; assay type: functional
Trichoderma hamatum [35] = assay: Antifungal activity against Trichoderma hamatum assessed as radial growth at 0.5% after 48 hrs by poison food technique of Flack relative to control; assay type: functional
Trichoderma koningii [36] = assay: Antifungal activity against Trichoderma koningii assessed as radial growth at 3% after 24 hrs by poison food technique of Flack relative to control; assay type: functional; outline: as §1
Aspergillus niger [37] = assay: Antifungal activity against Aspergillus niger assessed as radial growth at 1% after 72 hrs by poison food technique of Flack relative to control; assay type: functional
Trichoderma koningii [38] = assay: Antifungal activity against Trichoderma koningii assessed as radial growth at 0.5% after 72 hrs by poison food technique of Flack relative to control; assay type: functional; outline: as §1
Trichoderma hamatum [39] = assay: Antifungal activity against Trichoderma hamatum assessed as radial growth at 7% after 24 hrs by poison food technique of Flack relative to control; assay type: functional; outline: as §1
Aspergillus niger [40] = assay: Antifungal activity against Aspergillus niger assessed as radial growth at 0.5% after 72 hrs by poison food technique of Flack relative to control; assay type: functional
Aspergillus niger [41] = assay: Antifungal activity against Aspergillus niger; assay type: functional
Trichoderma hamatum [42] = assay: Antifungal activity against Trichoderma hamatum assessed as radial growth at 5% after 72 hrs by poison food technique of Flack relative to control; assay type: functional; outline: as §1
Trichoderma hamatum [43] = assay: Antifungal activity against Trichoderma hamatum assessed as radial growth at 3% after 24 hrs by poison food technique of Flack relative to control; assay type: functional
Trichoderma koningii [44] = assay: Antifungal activity against Trichoderma koningii; assay type: functional
Trichoderma hamatum [45] = assay: Antifungal activity against Trichoderma hamatum assessed as radial growth at 0.5% after 24 hrs by poison food technique of Flack relative to control; assay type: functional

- MIC (Trichoderma hamatum [26]): 0.025 µg/mL (≈ 0.0824 µM)
- MIC (Aspergillus niger [41]): 0.35 µg/mL (≈ 1.15 µM)
- MIC (Trichoderma koningii [44]): 0.025 µg/mL (≈ 0.0824 µM)
SMILES: CCOC(=O)C1=C(C)NC(=O)NC1c1ccc(N(C)C)cc1 (stereo not given)
- inhibition (INH) (Trichoderma koningii [1]): 80%
- inhibition (INH) (Trichoderma hamatum [2]): 84.2%
- inhibition (INH) (Trichoderma hamatum [3]): 93.82%
- inhibition (INH) (Trichoderma hamatum [4]): 73.04%
- inhibition (INH) (Aspergillus niger [5]): 42.85%
- inhibition (INH) (Trichoderma koningii [6]): 9.36%
- inhibition (INH) (Aspergillus niger [7]): 100%
- inhibition (INH) (Trichoderma hamatum [8]): 75.31%
- inhibition (INH) (Trichoderma hamatum [9]): 0%
- inhibition (INH) (Trichoderma koningii [10]): 87.09%
- inhibition (INH) (Trichoderma hamatum [11]): 0%
- inhibition (INH) (Aspergillus niger [12]): 41.66%
- inhibition (INH) (Aspergillus niger [13]): 75%
- Activity (Trichoderma hamatum [14]): Active
- inhibition (INH) (Trichoderma koningii [15]): 9.67%
- inhibition (INH) (Aspergillus niger [16]): 100%
- inhibition (INH) (Trichoderma koningii [17]): 59.58%
- inhibition (INH) (Trichoderma koningii [18]): 100%
- inhibition (INH) (Aspergillus niger [19]): 100%
- inhibition (INH) (Aspergillus niger [20]): 100%
- inhibition (INH) (Trichoderma koningii [21]): 79.15%
- inhibition (INH) (Trichoderma koningii [22]): 4%
- inhibition (INH) (Trichoderma koningii [23]): 100%
- inhibition (INH) (Aspergillus niger [24]): 38.28%
- inhibition (INH) (Aspergillus niger [25]): 100%
- inhibition (INH) (Trichoderma hamatum [27]): 0%
- inhibition (INH) (Aspergillus niger [28]): 88.42%
- inhibition (INH) (Trichoderma koningii [29]): 64.51%
- inhibition (INH) (Trichoderma koningii [30]): 48.38%
- inhibition (INH) (Trichoderma koningii [31]): 48.29%
- inhibition (INH) (Trichoderma hamatum [32]): 0%
- inhibition (INH) (Aspergillus niger [33]): 87.5%
- inhibition (INH) (Aspergillus niger [34]): 47.25%
- inhibition (INH) (Trichoderma hamatum [35]): 0%
- inhibition (INH) (Trichoderma koningii [36]): 84%
- inhibition (INH) (Aspergillus niger [37]): 46.4%
- inhibition (INH) (Trichoderma koningii [38]): 45.53%
- inhibition (INH) (Trichoderma hamatum [39]): 100%
- inhibition (INH) (Aspergillus niger [40]): 35.69%
- inhibition (INH) (Trichoderma hamatum [42]): 86.83%
- inhibition (INH) (Trichoderma hamatum [43]): 77.38%
- inhibition (INH) (Trichoderma hamatum [45]): 0%
